Screening results from PubChem BioAssay.
The sample as a whole holds a higher share of hits than the screen did.
KDM4C inh: inhibitors of human demethylase GASC-1 KDM4C. Q9H3R0. GST-KDM4C 2-372, H3K9me3 peptide, LANCE TR-FRET. inhibition, % at 12.5 µM. 96,000 tested, 0.15% active;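 active = mean replicate inhibition above about 25%, with at least 55% of replicates also reaching it, limit read from the data, passing the limit was not always enough; inconclusive = only one of those two conditions met; inactive = neither condition met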
Target sequence (Q9H3R0 2-372 limits assumed): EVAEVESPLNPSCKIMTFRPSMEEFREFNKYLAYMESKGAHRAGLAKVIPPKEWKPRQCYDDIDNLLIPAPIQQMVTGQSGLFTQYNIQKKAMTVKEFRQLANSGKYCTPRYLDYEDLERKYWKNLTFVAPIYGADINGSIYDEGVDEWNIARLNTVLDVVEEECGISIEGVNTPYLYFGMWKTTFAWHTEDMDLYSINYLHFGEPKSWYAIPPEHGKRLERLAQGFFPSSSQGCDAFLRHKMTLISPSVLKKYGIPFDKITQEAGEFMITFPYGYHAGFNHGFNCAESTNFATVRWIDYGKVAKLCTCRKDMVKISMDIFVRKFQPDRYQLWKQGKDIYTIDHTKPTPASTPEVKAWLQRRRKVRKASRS
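material = GST-tagged GASC-1 (JMJD2C) catalytic fragment, aa 2-372 | amount = enzyme final amount 10 nM | medium = HEPES buffer, pH 7.5, plus ascorbate | also added = H3K9me3 peptide substrate, Fe(II), 2-oxoglutarate | dosing = single dose | times = 30 min demethylation and 1 h detection at room temperature | detection = LANCE TR-FRET | read-out basis = Fall in 671/618 emission ratio as inhibition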
IDH1 R132H inh: blocks human IDH1 R132H reductase activity; inhibition, % at 10 µM; diaphorase/resazurin fluorescence, 60 min; O75874; 70,000 tested, 0.18% active; in the data active = inhibition above about 34%; inconclusive = no clear call, values can overlap the other calls; inactive = below about 11%;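 also: 0% = DMSO and 100% = no enzyme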
T cruzi growth-1: T. cruzi proliferation inhibition; 77,000 tested, 5.9% active; inhibition, % at 8.34 µM; T. cruzi beta-gal in NIH3T3, GalScreen luminescence, 90 h;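 active = mean inhibition above about 93%, with at least 55% of replicates each passing it, limit read from the data, passing the limit was not always enough; inconclusive = only one of those two conditions holds; inactive = neither condition holds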
T cruzi growth-2: inhibitors of T. cruzi proliferation. shares compounds with T cruzi growth-1. T. cruzi beta-gal in NIH3T3, GalScreen luminescence, 90 h. inhibition, % at 8.35 µM. 5,600 tested, 72% active;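 active = mean replicate inhibition above about 95% and at least 55% of replicates individually reaching it, limit read from the data; inconclusive = only one of the two criteria is met; inactive = neither criterion is met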
T cruzi growth-3: Trypanosoma cruzi proliferation inhibition | AID 651740 | 5,600 tested, 21% active | inhibition, % at 2.09 µM | shares compounds with T cruzi growth-1 | T. cruzi beta-gal in NIH3T3, GalScreen luminescence, 90 h;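 active = mean inhibition above about 95%, with at least 55% of replicates also reaching it, limit read from the data; inconclusive = meets just one of the two conditions; inactive = meets neither condition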;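 also: plate controls were neutral control median for no effect and positive control median for full effect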
3T3 cytotox: cytotoxicity in mouse NIH/3T3 fibroblasts; shares compounds with T cruzi growth-1; NIH/3T3 viability, CellTiter-Glo ATP luminescence, 90 h; cytotoxicity (signal decrease), % at 8.35 µM; 5,600 tested, 14% active;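 active = mean signal decrease across replicates above about 35% based on untreated-well scatter, with enough replicates individually passing, limit read from the data; inconclusive = no rule stated though some were filed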;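 also: 0% = median of neutral control wells and 100% = median of positive control wells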
3T3 cytotox 2: NIH/3T3 (mouse) viability loss | shares compounds with T cruzi growth-1 | NIH/3T3 viability, CellTiter-Glo ATP luminescence, 90 h | inhibition, % at 24.9 µM | 5,600 tested, 56% active | AID 651744;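 active = mean loss of cell viability signal at or above a set limit, and enough replicates individually reaching it; inconclusive = meets only the mean limit or only the replicate share; inactive = meets neither condition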;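 also: 0% = median of neutral control wells and 100% = median of positive control wells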
Numbers without * were called inactive; ! = a repeat was not active.

Results for C[C@@H]1CCCCO[C@@H](CN(C)C(=O)C2CCCCC2)[C@H](C)CN([C@@H](C)CO)C(=O)c2cc(NC(=O)Nc3ccc(C(F)(F)F)cc3)ccc2O1 ?
KDM4C inh: -1.0; IDH1 R132H inh: 0.5; T cruzi growth-1: 120.6*; T cruzi growth-2: 97.2*; T cruzi growth-3: 108.3*; 3T3 cytotox: -9.0; 3T3 cytotox 2: 9.0

Results for COc1cccc(S(=O)(=O)N(C)C[C@H]2Oc3ncc(C#CCC(C)C)cc3C(=O)N([C@@H](C)CO)C[C@@H]2C)c1 ?
KDM4C inh: -0.3; IDH1 R132H inh: -0.5; T cruzi growth-1: inconclusive; T cruzi growth-2: 111.3*; T cruzi growth-3: 55.5; 3T3 cytotox: 4.3; 3T3 cytotox 2: 72.8*

How did Cc1ccc(-c2noc(CN(C(=O)c3cccc([N+](=O)[O-])c3)C(C)C)n2)cc1 do in these assays?
IDH1 R132H inh: -0.9

Results for N#Cc1cccc(-c2ccc([C@@H]3[C@@H](CO)N4CCCCN(C(=O)Nc5ccccc5)C[C@H]34)cc2)c1 ?
KDM4C inh: -1.3; T cruzi growth-1: 54.6

Results for COc1ccc(NC(=O)N2CCCCN3[C@H](CO)[C@H](c4ccc(-c5ccccc5F)cc4)[C@H]3C2)cc1 ?
KDM4C inh: -2.2; T cruzi growth-1: 81.3

What do the screens show for `CC(C)C#Cc1ccc([C@H]2[C@H]3CN(C(=O)NC(C)C)CCCCN3[C@H]2CO)cc1`?
KDM4C inh: -0.7; T cruzi growth-1: 53.5

What do the screens show for `CCOC(=O)c1c(C)[nH]c2ccc3c(c12)CN1CCc2cc(OC)ccc2C1O3` (centres undefined)?
IDH1 R132H inh: -4.2

What do the screens show for `N#Cc1ccccc1CSc1nc2ccc(NC(=O)c3ccc(F)cc3)cc2s1`?
IDH1 R132H inh: 0.5

Results for O=C(Nc1cccc(F)c1)N1CCCCN2[C@H](CO)[C@@H](c3ccc(C#CC4CC4)cc3)[C@@H]2C1 ?
KDM4C inh: -3.2; T cruzi growth-1: 110.4*; T cruzi growth-2: 105.8*; T cruzi growth-3: 104.5*; 3T3 cytotox: 23.3; 3T3 cytotox 2: 103.7*

How did N#C[C@H]1[C@@H](c2ccc(C#Cc3ccc(F)cc3)cc2)[C@H](CO)N1C(=O)C1CCC1 do in these assays?
KDM4C inh: -0.1; T cruzi growth-1: 93.0

What do the screens show for `O=C(C[C@H]1CC[C@@H]2[C@H](COC[C@@H](O)CN2C(=O)Nc2ccc(Cl)c(Cl)c2)O1)NCc1ccc(Cl)cc1`?
KDM4C inh: -0.2; T cruzi growth-1: 101.7*; T cruzi growth-2: 100.4*; T cruzi growth-3: -11.7; 3T3 cytotox: 37.7*; 3T3 cytotox 2: 56.1*

What do the screens show for `O=C(c1ccc2c(c1)OCO2)N1CCCCN2[C@H](CO)[C@H](c3ccc(-c4ccccc4)cc3)[C@H]2C1`?
KDM4C inh: 0.0; T cruzi growth-1: 60.9

What do the screens show for `COC(=O)c1cc(-c2ccccc2)sc1NC(=S)NCc1ccccn1`?
IDH1 R132H inh: 4.8

How did N#Cc1ccc(-c2ccc3c(c2)[C@H]2[C@H](CCN2C(=O)c2ccc4c(c2)OCO4)[C@H](CO)N3)cc1 do in these assays?
KDM4C inh: -3.2; T cruzi growth-1: 25.2

What do the screens show for `CC(=O)c1ccc(NC(=O)CSc2nc3ccc(NC(=O)c4ccccc4Cl)cc3s2)cc1`?
IDH1 R132H inh: 0.2

Results for C[C@@H]1CN([C@@H](C)CO)C(=O)c2cccc(NC(=O)c3nc4ccccc4s3)c2O[C@H]1CN(C)Cc1ccc(-c2ccccc2)cc1 ?
KDM4C inh: 0.8; T cruzi growth-1: 52.1

Results for COc1ccc(S(=O)(=O)N(C)CC(=O)Nc2ccc(Br)cc2F)cc1OC ?
IDH1 R132H inh: 0.5

How did COc1cccc(C#Cc2ccc([C@H]3[C@H](C#N)N(C(=O)C4CCC4)[C@H]3CO)cc2)c1 do in these assays?
KDM4C inh: -1.6; T cruzi growth-1: 96.8*; T cruzi growth-2: 95.5*; T cruzi growth-3: 55.6; 3T3 cytotox: 33.7; 3T3 cytotox 2: 62.6*

How did COc1ccc(CCNS(=O)(=O)c2ccc(OC)c(Cl)c2Cl)cc1OC do in these assays?
IDH1 R132H inh: 0.9

What do the screens show for `CCn1c(SCc2nc(-c3cccs3)no2)nnc1-c1cccs1`?
IDH1 R132H inh: 2.8

Results for CS(=O)(=O)N(CC(=O)Nc1ccc(Oc2ccccc2)cc1)c1ccc2c(c1)OCCO2 ?
IDH1 R132H inh: 0.1

Results for C/C=C/c1ccc2c(c1)O[C@@H](CN(C)C(=O)Nc1ccc(C(F)(F)F)cc1)[C@H](C)CN([C@@H](C)CO)S2(=O)=O ?
KDM4C inh: 0.4; IDH1 R132H inh: -0.4; T cruzi growth-1: 108.3*; T cruzi growth-2: 97.4*; T cruzi growth-3: inconclusive; 3T3 cytotox: 26.0; 3T3 cytotox 2: 102.1*

How did C/C=C/c1ccc2c(c1)O[C@H](CN(C)Cc1ccccc1F)[C@H](C)CN([C@@H](C)CO)S2(=O)=O do in these assays?
KDM4C inh: 0.7; IDH1 R132H inh: 0.0; T cruzi growth-1: 119.8*; T cruzi growth-2: 110.8*; T cruzi growth-3: 78.3; 3T3 cytotox: 35.9*; 3T3 cytotox 2: 104.7*

What do the screens show for `Cc1ccccc1-c1nc(SCC(=O)c2cccc([N+](=O)[O-])c2)n[nH]1`?
IDH1 R132H inh: 0.4

How did Cc1cc(C(=O)Nc2cccc3c2O[C@@H](CN(C)Cc2ccc(Oc4ccccc4)cc2)[C@H](C)CN([C@H](C)CO)C3=O)n(C)n1 do in these assays?
KDM4C inh: 9.5; T cruzi growth-1: 104.5*; T cruzi growth-2: 103.8*; T cruzi growth-3: 58.9; 3T3 cytotox: 15.1; 3T3 cytotox 2: 104.3*

What do the screens show for `CC(C)C#Cc1ccc([C@H]2[C@@H](C#N)N(C(=O)c3ccccn3)[C@@H]2CO)cc1`?
KDM4C inh: 1.5; T cruzi growth-1: inconclusive; T cruzi growth-2: 103.9*; T cruzi growth-3: 101.6*; 3T3 cytotox: 8.7; 3T3 cytotox 2: 4.6

How did C[C@@H]1CN([C@H](C)CO)C(=O)c2cccc(NC(=O)c3nc4ccccc4s3)c2O[C@@H]1CN(C)Cc1ccc(-c2ccccc2)cc1 do in these assays?
KDM4C inh: 1.2; IDH1 R132H inh: 1.7; T cruzi growth-1: 110.8*; T cruzi growth-2: 106.8*; T cruzi growth-3: 71.2; 3T3 cytotox: 4.3; 3T3 cytotox 2: -9.4

Results for Cc1ccc(S(=O)(=O)Nc2ccc3c(c2)CC(=O)N([C@H](C)CO)C[C@@H](C)[C@@H](CN(C)Cc2ccc4c(c2)OCO4)O3)cc1 ?
KDM4C inh: -3.3; IDH1 R132H inh: 0.7; T cruzi growth-1: 86.4
